Screening data as filed in PubChem BioAssay.
PglD DTNB: blocks C. jejuni PglD acetyltransferase activity; purified PglD enzyme, DTNB colorimetric CoA detection; inhibition, % at 12.5 µM; hit rate 0.098% among 360,000; in the data active = inhibition above about 16%, passing the limit was not always enough; inconclusive = no clear call, values can overlap the other calls
ERAP1 inh: ERAP1 (human) enzyme inhibition. Q9NZ08. recombinant ERAP1, Leu-AMC fluorescence, 60 min. inhibition, % at 10.7 µM. hit rate 0.15% among 340,000. AID 652197;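 active = mean replicate inhibition of at least 30%, or all replicates individually reaching that 30% level; inactive = mean below 30% and not every replicate reaching it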;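 note: 0% = neutral control wells and 100% = L-leucinethiol positive control wells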
Target sequence (Q9NZ08 whole entry, looked up): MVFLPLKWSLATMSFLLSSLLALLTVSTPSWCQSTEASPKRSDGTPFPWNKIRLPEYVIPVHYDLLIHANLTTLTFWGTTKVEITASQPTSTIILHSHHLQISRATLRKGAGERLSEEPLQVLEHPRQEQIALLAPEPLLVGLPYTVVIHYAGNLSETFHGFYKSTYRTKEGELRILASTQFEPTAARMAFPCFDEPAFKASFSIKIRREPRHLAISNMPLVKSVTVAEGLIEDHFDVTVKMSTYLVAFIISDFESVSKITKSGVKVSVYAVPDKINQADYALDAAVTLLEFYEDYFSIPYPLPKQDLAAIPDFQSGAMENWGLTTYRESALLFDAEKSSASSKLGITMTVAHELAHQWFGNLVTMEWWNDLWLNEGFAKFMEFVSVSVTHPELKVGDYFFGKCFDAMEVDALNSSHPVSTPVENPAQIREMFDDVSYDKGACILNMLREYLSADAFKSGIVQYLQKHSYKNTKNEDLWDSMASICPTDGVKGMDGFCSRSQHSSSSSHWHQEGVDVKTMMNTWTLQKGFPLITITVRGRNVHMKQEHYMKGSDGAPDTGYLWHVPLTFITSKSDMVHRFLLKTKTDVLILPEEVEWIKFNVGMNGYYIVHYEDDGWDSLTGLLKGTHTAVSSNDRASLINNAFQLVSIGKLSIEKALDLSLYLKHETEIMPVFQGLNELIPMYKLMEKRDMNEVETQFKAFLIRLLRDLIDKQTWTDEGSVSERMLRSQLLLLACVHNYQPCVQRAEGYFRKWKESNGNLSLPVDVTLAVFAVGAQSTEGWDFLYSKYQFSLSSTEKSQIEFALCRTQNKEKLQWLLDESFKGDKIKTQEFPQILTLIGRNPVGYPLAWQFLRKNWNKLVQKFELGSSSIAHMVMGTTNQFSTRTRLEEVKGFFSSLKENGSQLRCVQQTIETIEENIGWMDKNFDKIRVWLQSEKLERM
SIRT5 block: inhibitors of human sirtuin-5 desuccinylase; Q9NXA8; Purified SirT5, succinyl-peptide AMC, trypsin-coupled fluorescence; inhibition, % at 15 µM; hit rate 1.1% among 330,000; AID 652115; in the data active = inhibition above about 15%; inconclusive = no clear call, values can overlap the other calls
E-selectin induc: E-selectin induction on HUVECs. hit rate 0.37% among 260,000. activation, % at 7.58 µM. AID 686992. HUVEC E-selectin immunofluorescence imaging; normalized: neutral wells 0, TNF-alpha wells 100. P16581;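 active = mean E-selectin-positive cell signal at least 10% of the positive control, reached in at least 60% of replicates, without over 20% cell loss; inconclusive = no rule given, readout overlaps actives, possibly toxicity-flagged; inactive = the rest, including those meeting only one limit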
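material = human umbilical vein endothelial cells (HUVEC), E-selectin induction | quantity = 3,000 cells/well | medium = EGM-2 growth medium on 0.1% gelatin-coated wells | technique = immunofluorescence imaging | read-out basis = % PE-positive cells | control set = TNF-alpha positive control, DMSO neutral control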
DENV2 CPE rescue: protects cells from dengue virus 2 cytopathic effect | CPE inhibition, % at 9.99 µM | hit rate 1.7% among 350,000 | DENV2-infected cells, cytopathic effect rescue, plate reader; in the data active = CPE inhibition above about 20%, passing the limit was not always enough; inconclusive = no clear call, values can overlap the other calls; tested in BHK-21 cells;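 note: 0% = median of neutral control wells and 100% = median of positive control wells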
The depositor's hits bear a star; u = inconclusive; x = not tested or not shown; ! = not active in a repeat. Rows were chosen to be rich in hits. Some 2.5% of all compounds tested hit in one or more screens of this group.

SMILES | PglD DTNB | ERAP1 inh | SIRT5 block | E-selectin induc | DENV2 CPE rescue
C/C=C/c1ccc2c(c1)O[C@H](CN(C)CC1CCOCC1)[C@H](C)CN([C@@H](C)CO)S2(=O)=O | 3 | 1 | 0 | 1 | -3
CO[C@@H](C(=O)N(C)C[C@H]1OCc2ccccc2-c2c(n(C)c3ccccc23)C(=O)N([C@@H](C)CO)C[C@H]1C)c1ccccc1 | x | x | x | 4 | x
CC1C=NC(S(=O)(=O)N2CC[C@@H]3[C@@H](CO)N(C)c4ccc(-c5ccc(F)cc5)cc4[C@@H]32)=N1 (stereo partly drawn) | 2 | x | x | 0 | 21*
Cc1cc(O)c(C(C)C)cc1NC(=S)Nc1cc(C(C)C)c(O)cc1C | x | -7 | -6 | x | 74*
C[C@H]1CN([C@@H](C)CO)S(=O)(=O)c2ccc(/C=C/c3ccccc3)cc2O[C@H]1CN(C)C(=O)NC1CCCCC1 | -6 | -5 | 26*! | 0 | 3
CC(=O)N1[C@H](CO)[C@H](c2ccccc2)C12CN(C(=O)CN1CCOCC1)C2 | x | 0 | 2 | 0 | 83*
COc1cc(NC(=S)N2CCOCC2)c(OC)cc1Cl | 8 | x | x | 26* | -1
COc1ccc(S(=O)(=O)Nc2ccc3c(c2)C(=O)N([C@@H](C)CO)C[C@@H](C)[C@H](CN(C)C(=O)CCCN(C)C)OCCCC[C@@H](C)O3)cc1 | -2 | -3 | -2 | 0 | 31*
CCOc1ccc2nc(NC(=O)CS(=O)(=O)c3ccc(C)cc3)sc2c1 | -1 | -3 | 32* | x | x
CO[C@H]1CN(C)C(=O)c2ccc(NC(=O)c3ccccc3)cc2OC[C@H](C)N(C(=O)CN(C)C)C[C@H]1C | -1 | -7 | 2 | 0 | 29*
COc1ccc(S(=O)(=O)Nc2ccc3c(c2)C(=O)N([C@@H](C)CO)C[C@@H](C)[C@H](CN(C)S(=O)(=O)c2cccs2)OCCCC[C@@H](C)O3)cc1 | 2 | 2 | 16* | x | 15
COCCSc1nnc(NC(=O)Cc2ccccc2OC)s1 | -3 | x | x | x | x
COc1ccc(C(C)(O)c2nc(-c3ccccc3C)cs2)cc1 (stereo not drawn) | -2 | -2 | -2 | -1 | 8
Cc1ccccc1S(=O)(=O)N1CC[C@@H]2[C@H]1c1cc(-c3ccc(C#N)cc3)ccc1N(C)[C@H]2CO | -3 | -1 | -6 | 0 | 27*
C[C@@H]1CN([C@@H](C)CO)C(=O)c2cc(-c3cccnc3)cnc2O[C@H]1CN(C)C(=O)NC1CCCC1 | 4 | -5 | 2 | 0 | 5
CCC(=O)Nc1ccc2c(c1)C(=O)N(C)[C@@H]1CC[C@H](CC(=O)N[C@H](C)c3ccccc3)O[C@@H]1CO2 | 4 | 2 | 15* | 0 | u
CN1c2ccc(-c3ccccc3F)cc2[C@H]2[C@H](CCN2S(=O)(=O)c2ccccc2)[C@H]1CO | -1 | -1 | 9 | 0 | -5
COc1ccc(/C=N/NC(=O)c2cccnc2)cc1Cn1nc([N+](=O)[O-])c(Br)c1C | x | -6 | 13 | x | 1
COC(=O)C1=C(C)N(Cc2ccccc2C(F)(F)F)C(=NCc2ccccc2)NC1c1ccc(C(F)(F)F)cc1 (stereo not drawn) | x | 5 | -1 | 0 | 0
O=C(CCN1C(=O)S/C(=C\c2ccc(Cl)cc2)C1=O)Nc1ccc(C(=O)O)cc1 | 7 | 0 | -4 | -1 | u
COc1cccc(C#Cc2ccc3c(c2)[C@@H]2[C@@H](CCN2C(=O)c2ccc(F)cc2)[C@@H](CO)N3)c1 | -1 | x | x | 1 | 26*
CC[C@]12c3[nH]c4ccc(Cl)cc4c3CCN1C(=O)[C@@H](CC(=O)NCCC1=CCCCC1)C[C@@H]2C(=O)N1CCN(C(=O)C2CC2)CC1 | -1 | -2 | 18* | 0 | 16
CCCCCCOc1ccc(N2C(=O)CC(N3CCN(CCN=CC4C(=O)CC(C)(C)CC4=O)CC3)C2=O)cc1 (stereo not drawn) | x | 0 | 112* | x | 2
C[C@H]1CN([C@@H](C)CO)C(=O)Cc2cc(NC(=O)NC3CCCCC3)ccc2O[C@H]1CN(C)S(=O)(=O)c1ccc(F)cc1 | -4 | 1 | -6 | 1 | -9
CCc1ccc(Nc2n[n+](-c3ccccc3)c(-c3ccc(C(=O)O)cc3)s2)cc1 | -2 | -1 | x | x | 23*
SMILES | PglD DTNB | ERAP1 inh | SIRT5 block | E-selectin induc | DENV2 CPE rescue
CCCCCCCCCCCCCCC[C@@H](O)[C@@H](N)CO | 0 | 0 | 7 | 2 | -6
Cc1cccc(NS(=O)(=O)c2ccc(C)c(C(=O)N(C)C)c2)c1 | 3 | 0 | -3 | 2 | -8
O=C(N/N=C/c1ccc(OC2CSC2)cc1)c1ccc(CN2CCOCC2)cc1 | x | 0 | 28* | 0 | 3
CCc1ccc(N2CC(C(=O)Nc3ccc(F)cc3)CC2=O)cc1 (stereo not drawn) | 2 | -3 | 1 | 42* | -1
COc1ccc2cc(S(=O)(=O)N3CCOCC3)ccc2c1 | 0 | x | x | x | x
C[C@@H]1CCCCO[C@@H](CN(C)Cc2ccc3c(c2)OCO3)[C@H](C)CN([C@H](C)CO)C(=O)c2cc(NS(=O)(=O)c3cccs3)ccc2O1 | 0 | x | x | 0 | 38*
C[C@H]1CCCCO[C@H](CN(C)S(=O)(=O)c2ccccc2)[C@@H](C)CN([C@@H](C)CO)C(=O)c2cc(NC(=O)C3CCCCC3)ccc2O1 | 1 | 6 | 2 | 0 | u
CNC[C@@H]1Oc2ccc(NS(=O)(=O)c3cn(C)cn3)cc2C(=O)N([C@@H](C)CO)C[C@H]1C | -5 | 1 | -9 | -2 | 23*
Cc1ccc(C)c(NC(=S)NC(C)C(c2ccccc2)N2CCN(C)CC2)c1 (stereo not drawn) | x | -2 | -1 | 0 | 6
O=C1NC(Cc2ccc(O)cc2)c2nc3ccc(F)cc3c(=O)n2-c2cc3ccccc3cc21 (stereo not drawn) | -9 | -1 | 29* | 0 | 1
CCOc1ccc(Br)cc1C1=CC(=O)C[C@H](c2ccc(OC)cc2)C1 | -3 | -2 | x | 1 | 13
CCCC(=O)N1CC2(C1)CN(C(=O)C1CCCCC1)[C@@H](CO)c1[nH]c3cc(OC)ccc3c12 | x | -1 | 2 | 0 | 22*
C[C@@H]1CN([C@H](C)CO)S(=O)(=O)c2ccc(C3=CCCC3)cc2O[C@H]1CN(C)C(=O)c1ccncc1 | 1 | 3 | -11 | 0 | 45*
N#CCC1(O)C(=O)N(Cc2ccccc2)c2ccccc21 (stereo not drawn) | x | 0 | 22* | 0 | 0
